Results on ten molecules are retold here after ChEMBL document CHEMBL1154633, “Synthesis and biological evaluation of 2-alkynyl-N6-methyl-5'-N-methylcarboxamidoadenosine derivatives as potent and highly selective agonists for the human adenosine A3 receptor” (J Med Chem, 2009).

Calls of active or inactive are those of the source. The rule behind the calls is not given here.

Test [1] concerns the target T1, Adenosine receptor A3 (Homo sapiens) (UniProt P0DMS8).
T1 sequence (whole entry): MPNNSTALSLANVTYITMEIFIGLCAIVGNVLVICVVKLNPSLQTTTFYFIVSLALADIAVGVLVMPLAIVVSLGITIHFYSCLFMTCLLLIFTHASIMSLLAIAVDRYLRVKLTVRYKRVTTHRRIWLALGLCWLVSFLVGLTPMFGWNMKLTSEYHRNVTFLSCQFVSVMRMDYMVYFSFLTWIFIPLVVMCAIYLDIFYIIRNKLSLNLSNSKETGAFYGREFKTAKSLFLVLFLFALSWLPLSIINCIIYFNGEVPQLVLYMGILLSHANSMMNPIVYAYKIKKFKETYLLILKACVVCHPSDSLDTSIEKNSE
Description: Agonist activity at human recombinant adenosine A3 receptor expressed in CHO cells assessed as nonradiaoactive DELFIA Eu-GTP binding treated for 15 mins before addition of Eu-GTP measured after 45 mins by time-resolved fluorometric method relative to Cl-IBMECA. The format is cell-based. Also noted: concentration or dose not given beside the values.

Another test addresses T2, Adenosine receptor A1 (Homo sapiens, UniProt P30542).
T2 sequence (P30542 whole entry): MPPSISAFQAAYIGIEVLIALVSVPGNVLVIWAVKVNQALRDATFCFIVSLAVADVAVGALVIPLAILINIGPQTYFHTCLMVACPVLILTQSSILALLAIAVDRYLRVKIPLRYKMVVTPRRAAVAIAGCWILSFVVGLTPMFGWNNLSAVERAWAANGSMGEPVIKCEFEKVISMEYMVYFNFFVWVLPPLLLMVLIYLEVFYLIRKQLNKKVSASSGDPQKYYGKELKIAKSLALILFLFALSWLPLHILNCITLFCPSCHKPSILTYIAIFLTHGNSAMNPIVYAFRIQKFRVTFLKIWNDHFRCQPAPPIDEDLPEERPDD
The test is described as follows: Displacement of [3H]CCPA from human recombinant adenosine A1 receptor expressed in CHO cells. The format is cell-based. Background: Displacement assays read how much labelled ligand stays bound in the presence of the test substance.

Test [2] concerns the target T1, Adenosine receptor A3 (Homo sapiens). Description: Agonist activity at human recombinant adenosine A3 receptor expressed in CHO cells assessed as nonradiaoactive DELFIA Eu-GTP binding treated for 15 mins before addition of Eu-GTP measured after 45 mins by time-resolved fluorometric method in presence of increasing saponin concentration. The format is cell-based.
The species entered for the next test is Homo sapiens. Description: Selectivity ratio of Ki for human recombinant adenosine A2A receptor to Ki for human recombinant adenosine A3 receptor. The method, boiled down: (§1)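 Selectivity is Ki at human A1R (displacement of [3H]CCPA) or at human A2AR (displacement of [3H]NECA) divided by Ki at human A3R (displacement of [3H]NECA). All receptors stably expressed in CHO cells, competition experiments in 96-well microplates.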

Test [3] has as its target T3, Adenosine receptor A3 (Homo sapiens, UniProt P0DMS8).
T3 sequence (P0DMS8 whole entry): T1 sequence (whole entry)
The test is described as follows: Agonist activity at human recombinant adenosine A3 receptor expressed in CHO cells assessed as nonradiaoactive DELFIA Eu-GTP binding treated for 15 mins before addition of Eu-GTP measured after 45 mins by time-resolved fluorometric method. The format is cell-based.

The target in test [4] is Adenosine receptors; A1 & A3 (Homo sapiens) (UniProt P30542+P0DMS8). Description: Selectivity ratio of Ki for human recombinant adenosine A1 receptor to Ki for human recombinant adenosine A3 receptor. The method, boiled down: as §1
Another test concerns the target Adenosine receptor A2a (Homo sapiens, UniProt P29274). The test is described as follows: Displacement of [3H]NECA from human recombinant adenosine A2A receptor expressed in CHO cells. The format is cell-based. The method, boiled down: (§2)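 Competition binding in 96-well microplates with radioligand [3H]NECA on CHO cells stably transfected with human recombinant A2AR or A3R. Ki of unlabeled compound from displacement of specific binding, with 95% confidence intervals.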

The target of test [5] is T3, Adenosine receptor A3. The test is described as follows: Displacement of [3H]NECA from human recombinant adenosine A3 receptor expressed in CHO cells. The test is classed as cell-based. The method, boiled down: as §2
In test [6] the target is T1, Adenosine receptor A3 (Homo sapiens). The test is described as follows: Ratio of Cl-IBMECA EC50 to compound EC50 for human recombinant adenosine A3 receptor expressed in CHO cells. The test is classed as cell-based.

Chain of Adenosine receptor A2a (P29274 whole entry): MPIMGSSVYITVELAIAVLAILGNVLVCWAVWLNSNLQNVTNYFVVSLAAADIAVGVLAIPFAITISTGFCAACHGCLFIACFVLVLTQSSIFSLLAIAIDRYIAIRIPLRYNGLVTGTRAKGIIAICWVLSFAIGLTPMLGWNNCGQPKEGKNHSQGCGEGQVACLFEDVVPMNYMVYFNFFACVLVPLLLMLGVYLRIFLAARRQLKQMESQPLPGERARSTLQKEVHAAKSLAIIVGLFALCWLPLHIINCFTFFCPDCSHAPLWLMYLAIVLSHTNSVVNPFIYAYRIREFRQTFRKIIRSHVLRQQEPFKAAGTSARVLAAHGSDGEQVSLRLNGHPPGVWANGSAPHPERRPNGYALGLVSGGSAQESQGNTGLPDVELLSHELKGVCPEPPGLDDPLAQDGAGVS

`CONc1nc(C#Cc2ccccn2)nc2c1ncn2[C@@H]1O[C@H](CO)[C@@H](O)[C@H]1O`: the Activity in test [1] was determined as 9%.
Usually Ki stands for the equilibrium dissociation constant of an inhibitor or competing ligand from its target. One may read the EC50 as the concentration at which the effect is half-maximal. For the molecule `CNC(=O)[C@H]1O[C@@H](n2cnc3c(NC)nc(C#Cc4ccccc4)nc32)[C@H](O)[C@@H]1O`, the inhibitory constant (Ki) at Adenosine receptor A1 turned out to be 32.8 µM; at Adenosine receptor A2a, 41.7 µM; at Adenosine receptor A3 [5] it was 0.44 nM. In test [2], the result was inactive. The Ratio Ki in the test filed under Homo sapiens came to 97000; in test [4], 76500. Moreover, the EC50 on Adenosine receptor A3 [3] is 151 nM. Besides, the Activity in test [1] is 100%.
Take `CONc1nc(C#Cc2ccccc2)nc2c1ncn2[C@@H]1O[C@H](CO)[C@@H](O)[C@H]1O`: the results for the Ratio Ki (in the test listed under Homo sapiens; in test [4]) were 1100 and 300, respectively. On Adenosine receptor A3 [3], the 50% effective concentration (EC50) was 320 nM. The inhibitory constant (Ki) on Adenosine receptor A3 [5] turned out to be 3.8 nM. In [1], the Activity was 55%.
For `CNC(=O)[C@H]1O[C@@H](n2cnc3c(NOC)nc(C#Cc4ccc(F)cc4)nc32)[C@H](O)[C@@H]1O`, the result in test [2] was inactive. Besides, the Ratio Ki in the test listed under Homo sapiens was 9800; in test [4], 1600. The EC50 on Adenosine receptor A3 [3] stood at 210 nM. For the same molecule, the Activity in test [1] stood at 100%.
For the molecule `CNC(=O)[C@H]1O[C@@H](n2cnc3c(NOC)nc(C#Cc4ccccn4)nc32)[C@H](O)[C@@H]1O`, in [2], the result was inactive. In addition, the Ratio Ki in the test listed under Homo sapiens stood at 16400; in [4], 3600. Moreover, the EC50 on Adenosine receptor A3 [3] was determined as 52 nM. Moreover, in test [6], the Ratio EC50 stood at 7. Besides, the Activity in [1] was found to be 100%.
Turning to `CNC(=O)[C@H]1O[C@@H](n2cnc3c(NCc4ccc(I)cc4)nc(Cl)nc32)[C@H](O)[C@@H]1O`, on Adenosine receptor A3 [3], the concentration for a half-maximal effect (EC50) is 363 nM.
On to `CNC(=O)[C@H]1O[C@@H](n2cnc3c(NC)nc(C#Cc4ccccn4)nc32)[C@H](O)[C@@H]1O`, for which the results for the Ki at Adenosine receptor A1, on Adenosine receptor A2a and at Adenosine receptor A3 [5] were 8.74 µM, 24.3 µM and 0.4 nM, respectively. Further, the outcome in test [2] was inactive. In addition, the Ratio Ki stood at 61000 in the test listed under Homo sapiens and 22000 in test [4]. In addition, the 50% effective concentration (EC50) at Adenosine receptor A3 [3] is 46 nM. In addition, the Ratio EC50 in [6] came out at 7. Also, the Activity in test [1] is 100%.
With `CNC(=O)[C@H]1O[C@@H](n2cnc3c(NOC)nc(C#Cc4ccccc4)nc32)[C@H](O)[C@@H]1O`, the outcome in [2] was inactive. Further, the figures for the Ratio Ki (in the test listed under Homo sapiens; in test [4]) were 8600 and 4800, respectively. The EC50 on Adenosine receptor A3 [3] was 120 nM. Moreover, the Activity in test [1] is 100%.
With `CNC(=O)[C@H]1O[C@@H](n2cnc3c(NC)nc(C#Cc4ccc(F)cc4)nc32)[C@H](O)[C@@H]1O`, the values for the Ki on Adenosine receptor A1, at Adenosine receptor A2a and on Adenosine receptor A3 [5] were 5.31 µM, 12.7 µM and 0.43 nM, respectively. In test [2], the result was inactive. Also, the figures for the Ratio Ki (in the test listed under Homo sapiens; in test [4]) were 29500 and 12500, respectively. In addition, the 50% effective concentration (EC50) at Adenosine receptor A3 [3] stood at 190 nM. The Activity in test [1] turned out to be 100%.
As to `CNc1nc(C#Cc2ccccc2)nc2c1ncn2[C@@H]1O[C@H](CO)[C@@H](O)[C@H]1O`, the Ratio Ki in the test filed under Homo sapiens came to 2500; in test [4], 500. Further, the half-maximal effective concentration (EC50) on Adenosine receptor A3 [3] came to 290 nM. The Activity in [1] amounted to 65%.
